In PMC8162271 (Chemical Science, 2020):

Legend:
[1] = Trolox equivalent antioxidant capacity; conditions: TEAC assay, result in words
Method in brief: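 Radical quenching was measured with the cationic radical of 2,2′-azino-bis(3-ethylbenzthiazoline-6-sulphonic acid) as substrate, in EtOH at 25 °C. Absorbance was read at 734 nm, and capacity is expressed relative to the vitamin E analog Trolox as Trolox equivalents.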

[2] = molecular target: preformed metal-free Aβ42 aggregates (Homo sapiens, UniProt P05067); experiment: Aβ42 disaggregation experiments; type: biochemical; conditions: preformed aggregates (24 h) then [flavonoid] 50 μM 24 h, pH 7.4
Chain of preformed metal-free Aβ42 aggregates (P05067 672-713): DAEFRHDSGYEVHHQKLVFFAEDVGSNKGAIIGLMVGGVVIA
Method in brief: (§1)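 Aβ42 (25 μM), with or without metal ions, was pre-incubated for 24 h to form aggregates, then exposed to test compound for a further 24 h. Species sizes were analysed by gel/Western blot with anti-Aβ antibody 6E10. Band intensities were quantified as a ratio to the matching control (ISample/IControl). Morphology was examined by TEM.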

metal-free Aβ42 = metal-free Aβ42 (Homo sapiens, UniProt P05067); experiment: Aβ42 aggregation inhibition experiments; type: biochemical; conditions: [Aβ42] 25 μM, [flavonoid] 50 μM, pH 7.4, 37 °C, 24 h
Chain of metal-free Aβ42 (P05067 672-713): as above
Method in brief: (§2)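 Freshly prepared Aβ42 (25 μM), metal-free or with ZnCl2 (25 μM), incubated with test compound (50 μM) at pH 7.4, 37 °C, for 24 h with constant agitation. Species sizes were resolved by gel/Western blot probed with anti-Aβ antibody 6E10. Band intensities were quantified and normalized to the matching untreated control (ISample/IControl). Aggregate morphology was imaged by TEM.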

Cu(II)–Aβ42 = Cu(II)–Aβ42 (Homo sapiens, UniProt P05067); experiment: Aβ42 aggregation inhibition experiments; type: biochemical; conditions: 24 h; for MW distribution of Aβ42 species by gel/Western blot: [Aβ42] 25 μM, [CuCl2] 25 μM, [flavonoid] 50 μM, pH 6.6, 37 °C; for morphology of Aβ42 aggregates by TEM: Cu(II)–Aβ42, [flavonoid] 50 μM
Chain of Cu(II)–Aβ42 (P05067 672-713): as above

[3] = molecular target: Electrophorus electricus AChE (eeAChE) (Electrophorus electricus, UniProt O42275); experiment: AChE activity assay; type: biochemical; conditions: for inhibition of the activity of AChE: eeAChE, result in words; for IC50: AChE IC50, eeAChE, fluorometric assay
Chain of Electrophorus electricus AChE (eeAChE) (O42275 24-633): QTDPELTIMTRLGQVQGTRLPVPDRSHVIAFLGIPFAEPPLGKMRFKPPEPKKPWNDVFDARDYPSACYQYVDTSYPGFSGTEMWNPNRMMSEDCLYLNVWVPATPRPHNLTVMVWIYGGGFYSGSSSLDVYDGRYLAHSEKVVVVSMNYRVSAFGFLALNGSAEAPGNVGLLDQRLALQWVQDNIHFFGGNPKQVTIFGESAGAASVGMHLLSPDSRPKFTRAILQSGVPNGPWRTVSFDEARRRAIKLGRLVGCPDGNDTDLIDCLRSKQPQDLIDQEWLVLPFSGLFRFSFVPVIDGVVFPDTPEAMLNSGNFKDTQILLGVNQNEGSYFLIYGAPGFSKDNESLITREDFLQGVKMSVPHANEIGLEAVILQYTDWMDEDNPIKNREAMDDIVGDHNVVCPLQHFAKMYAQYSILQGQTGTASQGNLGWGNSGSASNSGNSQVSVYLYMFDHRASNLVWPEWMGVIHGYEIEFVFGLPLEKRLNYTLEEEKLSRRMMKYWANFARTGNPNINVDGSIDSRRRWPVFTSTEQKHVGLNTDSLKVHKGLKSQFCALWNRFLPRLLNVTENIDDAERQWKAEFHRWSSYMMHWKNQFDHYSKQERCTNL

Zn(II)–Aβ42 = Zn(II)–Aβ42 (Homo sapiens, UniProt P05067); experiment: Aβ42 aggregation inhibition experiments; type: biochemical; conditions: 24 h; for MW distribution of Aβ42 species by gel/Western blot: [Aβ42] 25 μM, [ZnCl2] 25 μM, [flavonoid] 50 μM, pH 7.4, 37 °C; for morphology of Aβ42 aggregates by TEM: Zn(II)–Aβ42, [flavonoid] 50 μM
Chain of Zn(II)–Aβ42 (P05067 672-713): as the sequence (P05067 672-713) above
Method in brief: as §2

[4] = molecular target: preformed Cu(II)–Aβ42 aggregates (Homo sapiens, UniProt P05067); experiment: Aβ42 disaggregation experiments; type: biochemical
Chain of preformed Cu(II)–Aβ42 aggregates (P05067 672-713): as above
Method in brief: as §1

Interaction with Cu = type: physicochemical; conditions: UV-Vis; indicative of oxidation
Method in brief: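 UV-Vis absorption spectra of test compound (25 μM) recorded with CuCl2 at 0, 12.5, 25, 50 and 125 μM. Medium was 20 mM HEPES, pH 6.6, 150 mM NaCl, or EtOH for some compounds. Additional spectra were taken after adding 0.5, 1 and 2 equiv of CuCl2.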

[5] = molecular target: preformed Zn(II)–Aβ42 aggregates (Homo sapiens, UniProt P05067); experiment: Aβ42 disaggregation experiments; type: biochemical
Chain of preformed Zn(II)–Aβ42 aggregates (P05067 672-713): as above
Method in brief: as §1

SMILES	radical scavenging activity, compared to Trolox [1]	MW distribution of Aβ42 species by gel/Western blot [2]	MW distribution of Aβ42 species by gel/Western blot (metal-free Aβ42)	MW distribution of Aβ42 species by gel/Western blot (Cu(II)–Aβ42)	inhibition of the activity of AChE [3]	MW distribution of Aβ42 species by gel/Western blot (Zn(II)–Aβ42)	IC50 [3] [µM]	morphology of Aβ42 aggregates by TEM (Cu(II)–Aβ42)	morphology of Aβ42 aggregates by TEM (Zn(II)–Aβ42)	morphology of preformed aggregates by TEM [4]	absorption band at ca. 400–440 nm at greater Cu(II) concentrations (Interaction with Cu)	morphology of preformed aggregates by TEM [5]
O=c1cc(-c2ccc(O)cc2)oc2cc(O)cc(O)c12 [Api, Apigenin]	negligible	did not exhibit notable reactivity	did not exhibit significant reactivity	did not exhibit significant reactivity	not inhibited	did not exhibit significant reactivity						
O=c1cc(-c2ccccc2)oc2cc(O)cc(O)c12 [Chr, chrysin]	negligible	did not exhibit notable reactivity	did not exhibit significant reactivity	did not exhibit significant reactivity	not inhibited	did not exhibit significant reactivity						
O=c1c(O)c(-c2ccccc2)oc2cccc(O)c12 [DHF, 3,5-dihydroxyflavone]		did not exhibit notable reactivity	did not exhibit significant reactivity	did not exhibit significant reactivity		did not exhibit significant reactivity	> 2					
O=c1c(-c2ccccc2)coc2cc(O)cc(O)c12 [DHIF, 5,7-dihydroxyisoflavone]	negligible	did not exhibit notable reactivity	did not exhibit significant reactivity	did not exhibit significant reactivity		did not exhibit significant reactivity						
O=c1c(O)c(-c2ccccc2)oc2cc(O)cc(O)c12 [Gal, galangin]		did not exhibit notable reactivity	did not exhibit significant reactivity	did not exhibit significant reactivity		did not exhibit significant reactivity		did not significantly alter the morphologies	fibrillar aggregates similar to those from the compound-free Zn(II)–Aβ42 sample			
O=c1c(-c2ccc(O)cc2)coc2cc(O)cc(O)c12 [Gen, genistein]		did not exhibit notable reactivity	did not exhibit significant reactivity	did not exhibit significant reactivity		did not exhibit significant reactivity						
O=c1cc(-c2ccccc2)oc2cccc(O)c12 [HF, 5-hydroxyflavone]	negligible	did not exhibit notable reactivity	did not exhibit significant reactivity	did not exhibit significant reactivity	not inhibited	did not exhibit significant reactivity	> 2	did not significantly alter the morphologies	fibrillar aggregates similar to those from the compound-free Zn(II)–Aβ42 sample			
O=c1c(-c2ccccc2)coc2cccc(O)c12 [HIF, 5-hydroxyisoflavone]	negligible	did not exhibit notable reactivity	did not exhibit significant reactivity	did not exhibit significant reactivity	not inhibited	did not exhibit significant reactivity						
O=c1c(O)c(-c2ccc(O)cc2)oc2cc(O)cc(O)c12 [Kae, kaempferol]		did not impact	did not significantly influence	increased the signal in the range of ca. 7–50 kDa		did not significantly influence		amorphous assemblies distinct from native Aβ42 fibrils	fibrillar aggregates similar to those from the compound-free Zn(II)–Aβ42 sample	a mixture of amorphous aggregates and thinner chopped fibrils	diminished	
O=c1cc(-c2ccc(O)c(O)c2)oc2cc(O)cc(O)c12 [Lut, luteolin]		did not impact	minor change	increased the signal in the range of ca. 7–50 kDa		altered the aggregation of Zn(II)–Aβ42, resulting in diverse MW distributions from ca. 15 to 50 kDa		decreased the degree of branching in the fibrils	thinner chopped fibrils	a mixture of amorphous aggregates and thinner chopped fibrils		
O=c1c(-c2ccc(O)c(O)c2)coc2cc(O)cc(O)c12 [Oro, orobol]		very mildly varied the MW distribution	minor change	significantly decreased the band intensity of the entire range (7–270 kDa)		altered the aggregation of Zn(II)–Aβ42, resulting in diverse MW distributions from ca. 15 to 50 kDa		thinner and shorter aggregates	thinner chopped fibrils	a mixture of amorphous aggregates and thinner chopped fibrils		shorter fibrils
O=c1c(O)c(-c2ccc(O)c(O)c2)oc2cc(O)cc(O)c12 [Que, Quercetin]		very mildly varied the MW distribution	minor change	increased the smearing band intensity at ca. 7–270 kDa		altered the aggregation of Zn(II)–Aβ42, resulting in diverse MW distributions from ca. 15 to 50 kDa		significantly shorter fibrillar aggregates	thinner chopped fibrils	a mixture of amorphous aggregates and thinner chopped fibrils	diminished	shorter fibrils
